# Reference: ChEMBL document CHEMBL4325837, “Discovery of novel NO-releasing celastrol derivatives with Hsp90 inhibition and cytotoxic activities” (Eur J Med Chem, 2018)
# pIC50: −log10 of the molar value. Activity calls are given as the source filed them. The rule behind the calls is not given here.
# Columns and labels:
# MCF7 = experiment: Antiproliferative activity against human MCF7 cells after 48 hrs by MTT assay; type: functional, cell-based; conditions: MCF7, 48 h
# Procedure, shortened: (§1)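 MTT assay. Cells were seeded at 5.0 × 10⁴ cells/ml in 100 μL per well and grown 24 h. They were then exposed to a range of concentrations for 48 h. MTT (5 mg/ml) was added for 4 h, the supernatant was removed and DMSO was added. OD was read at 570 nm. Assays were run in triplicate and IC50 is reported as mean ± SD, n = 3.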
# [1] = Drug metabolism in human A549 cells assessed as nitric oxide release at 4 uM measured up to 24 hrs; type: ADME, cell-based; conditions: a549, 24 h
# Procedure, shortened: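 A549 cells were seeded at 5.0 × 10⁴ cells/ml in 100 μL wells and grown 24 h at 37 °C. Hybrids were added at 4 μM for varying times, with 24 h used for the full set. NO was measured with a Nitrate/Nitrite assay kit against a standard curve, reading OD at 550 nm. Values are the mean of three independent experiments.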
# HOS = experiment: Antiproliferative activity against human HOS cells after 48 hrs by MTT assay; type: functional, cell-based; procedure, shortened: as §1
# A549 [2] = experiment: Antiproliferative activity against human A549 cells after 48 hrs by MTT assay; type: functional, cell-based; conditions: A549, 48 h; procedure, shortened: as §1
# HepG2 = experiment: Antiproliferative activity against human HepG2 cells after 48 hrs by MTT assay; type: functional, cell-based; conditions: HepG2, 48 h; procedure, shortened: as §1
# A549 [3] = experiment: Cell cycle arrest in human A549 cells assessed as accumulation at G2 phase at 0.8 uM by after 24 hrs by RNase A/propidium iodide staining-based flow cytometric analysis (reference value: 24.84%); type: functional
# A549 [4] = experiment: Induction of apoptosis in human A549 cells assessed as viable cells at 0.6 uM after 48 hrs by Annexin V-FITC/propidium iodide staining-based flow cytometric analysis (reference value: 98.5%); type: functional; conditions: A549, 48 h, read-out: Activity
# Procedure, shortened: (§2)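 A549 cells (4 × 10⁵ per 6 cm dish) were grown 24 h, then treated for 48 h. Cells were harvested, washed twice with cold PBS and resuspended in 250 μL binding buffer with 2.5 μL PI and 2.5 μL Annexin V-FITC. After 15 min at room temperature in the dark, they were analysed by flow cytometry for early and late apoptotic fractions.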
# A549 [5] = experiment: Induction of apoptosis in human A549 cells assessed as nuclear fragmentation at 0.3 to 1.2 uM after 48 hrs by Hoechst 33342 staining based fluorescent microscopic method; type: functional, cell-based
# Procedure, shortened: (§3)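 A549 cells (4 × 10⁵ per 6 cm dish) were grown 24 h, then treated for 48 h. Cells were washed twice with PBS, stained with Hoechst 33342 (10 µg/ml) for 5 min at room temperature in the dark, and examined by fluorescence microscopy for chromatin condensation and nuclear fragmentation.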
# A549 [6] = experiment: Induction of apoptosis in human A549 cells assessed as early apoptotic cells at 0.6 uM after 48 hrs by Annexin V-FITC/propidium iodide staining-based flow cytometric analysis (reference value: 0.5%); type: functional; procedure, shortened: as §2
# A549 [7] = experiment: Induction of apoptosis in human A549 cells assessed as necrotic cells at 1.2 uM after 48 hrs by Annexin V-FITC/propidium iodide staining-based flow cytometric analysis (reference value: 0.6%); type: functional
# A549 [8] = experiment: Cell cycle arrest in human A549 cells assessed as accumulation at G2 phase at 0.2 uM by after 24 hrs by RNase A/propidium iodide staining-based flow cytometric analysis (reference value: 24.84%); type: functional
# A549 [9] = experiment: Induction of apoptosis in human A549 cells assessed as early apoptotic cells at 1.2 uM after 48 hrs by Annexin V-FITC/propidium iodide staining-based flow cytometric analysis (reference value: 0.5%); type: functional
# A549 [10] = experiment: Cell cycle arrest in human A549 cells assessed as accumulation at S phase at 0.2 uM by after 24 hrs by RNase A/propidium iodide staining-based flow cytometric analysis (reference value: 28.11%); type: functional
# A549 [11] = experiment: Induction of apoptosis in human A549 cells assessed as early apoptotic cells at 0.3 uM after 48 hrs by Annexin V-FITC/propidium iodide staining-based flow cytometric analysis (reference value: 0.5%); type: functional; procedure, shortened: as §2
# [12] = target: T1, Heat shock protein HSP90 (Homo sapiens) (UniProt P07900+P08238); experiment: Inhibition of HSP90 in human A549 cells assessed as decrease in CDK4 protein expression at 0.5 to 2.5 uM after 24 hrs by Western blot analysis; type: cell-based
# Procedure, shortened: (§4)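 A549 cells (5 × 10⁵ per 6 cm dish) were grown 24 h, then treated for 24 h. Cells were lysed and the lysate spun at 10,000 g for 20 min at 4 °C. Protein was adjusted to 3 mg/ml by BCA and run on 10% SDS-PAGE. Blots were probed with monoclonal antibodies for Cdk4, Hsp90, p-Akt and Akt, with β-actin as internal control.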
# A549 [13] = experiment: Induction of apoptosis in human A549 cells assessed as viable cells at 1.2 uM after 48 hrs by Annexin V-FITC/propidium iodide staining-based flow cytometric analysis (reference value: 98.5%); type: functional; conditions: A549, 48 h, read-out: Activity
# A549 [14] = experiment: Cell cycle arrest in human A549 cells assessed as accumulation at S phase at 0.4 uM by after 24 hrs by RNase A/propidium iodide staining-based flow cytometric analysis (reference value: 28.11%); type: functional
# [15] = target: T1, Heat shock protein HSP90 (Homo sapiens); experiment: Inhibition of HSP90 in human A549 cells assessed as decrease in Akt phosphorylation at 0.5 to 2.5 uM after 24 hrs by Western blot analysis; type: cell-based; procedure, shortened: as §4
# A549 [16] = experiment: Induction of apoptosis in human A549 cells assessed as necrotic cells at 0.3 uM after 48 hrs by Annexin V-FITC/propidium iodide staining-based flow cytometric analysis (reference value: 0.6%); type: functional; procedure, shortened: as §2
# A549 [17] = experiment: Induction of apoptosis in human A549 cells assessed as late apoptotic cells at 0.6 uM after 48 hrs by Annexin V-FITC/propidium iodide staining-based flow cytometric analysis (reference value: 0.4%); type: functional; procedure, shortened: as §2
# A549 [18] = experiment: Cell cycle arrest in human A549 cells assessed as accumulation at G2 phase at 0.4 uM by after 24 hrs by RNase A/propidium iodide staining-based flow cytometric analysis (reference value: 24.84%); type: functional
# A549 [19] = experiment: Cell cycle arrest in human A549 cells assessed as accumulation at G1 phase at 0.2 uM by after 24 hrs by RNase A/propidium iodide staining-based flow cytometric analysis (reference value: 46.97%); type: functional
# A549 [20] = experiment: Induction of apoptosis in human A549 cells assessed as chromatin condensation at 0.3 to 1.2 uM after 48 hrs by Hoechst 33342 staining based fluorescent microscopic method; type: functional, cell-based; procedure, shortened: as §3
# [21] = target: T1, Heat shock protein HSP90 (Homo sapiens); experiment: Inhibition of HSP90 in human A549 cells at 0.5 to 2.5 uM after 24 hrs by Western blot analysis; type: cell-based; procedure, shortened: as §4
# A549 [22] = experiment: Induction of apoptosis in human A549 cells assessed as late apoptotic cells at 1.2 uM after 48 hrs by Annexin V-FITC/propidium iodide staining-based flow cytometric analysis (reference value: 0.4%); type: functional
# A549 [23] = experiment: Induction of apoptosis in human A549 cells after 48 hrs by Annexin V-FITC/propidium iodide staining-based flow cytometric analysis; type: functional, cell-based; procedure, shortened: as §2
# A549 [24] = experiment: Induction of apoptosis in human A549 cells assessed as viable cells at 0.3 uM after 48 hrs by Annexin V-FITC/propidium iodide staining-based flow cytometric analysis (reference value: 98.5%); type: functional; conditions: A549, 48 h, read-out: Activity; procedure, shortened: as §2
# A549 [25] = experiment: Induction of apoptosis in human A549 cells assessed as necrotic cells at 0.6 uM after 48 hrs by Annexin V-FITC/propidium iodide staining-based flow cytometric analysis (reference value: 0.6%); type: functional; procedure, shortened: as §2
# A549 [26] = experiment: Induction of apoptosis in human A549 cells assessed as late apoptotic cells at 0.3 uM after 48 hrs by Annexin V-FITC/propidium iodide staining-based flow cytometric analysis (reference value: 0.4%); type: functional; procedure, shortened: as §2
# A549 [27] = experiment: Cell cycle arrest in human A549 cells assessed as accumulation at S phase at 0.8 uM by after 24 hrs by RNase A/propidium iodide staining-based flow cytometric analysis (reference value: 28.11%); type: functional
# A549 [28] = experiment: Cell cycle arrest in human A549 cells assessed as accumulation at G1 phase at 0.4 uM by after 24 hrs by RNase A/propidium iodide staining-based flow cytometric analysis (reference value: 46.97%); type: functional
# A549 [29] = experiment: Cell cycle arrest in human A549 cells assessed as accumulation at G1 phase at 0.8 uM by after 24 hrs by RNase A/propidium iodide staining-based flow cytometric analysis (reference value: 46.97%); type: functional
smiles,measurement,setting,value
CC1=C(O)C(=O)C=C2C1=CC=C1[C@@]2(C)CC[C@@]2(C)[C@@H]3C[C@](C)(C(=O)OCCCO[N+](=O)[O-])CC[C@]3(C)CC[C@]12C,pIC50,MCF7,5.60
same,Drug metabolism,[1],Metabolite_Detected
same,pIC50,HOS,5.86
same,pIC50,A549 [2],5.49
same,pIC50,HepG2,5.73
CC1=C(O)C(=O)C=C2C1=CC=C1[C@@]2(C)CC[C@@]2(C)[C@@H]3C[C@](C)(C(=O)OCC(C)COc4no[n+]([O-])c4S(=O)(=O)c4ccccc4)CC[C@]3(C)CC[C@]12C (some centres undefined),pIC50,MCF7,5.83
same,Drug metabolism,[1],Metabolite_Detected
same,pIC50,HOS,5.78
same,pIC50,A549 [2],5.95
same,pIC50,HepG2,5.62
CC1=C(O)C(=O)C=C2C1=CC=C1[C@@]2(C)CC[C@@]2(C)[C@@H]3C[C@](C)(C(=O)OCCCCCCO[N+](=O)[O-])CC[C@]3(C)CC[C@]12C,pIC50,MCF7,5.50
same,pIC50,HOS,5.47
same,pIC50,A549 [2],5.44
same,pIC50,HepG2,5.33
CC1=C(O)C(=O)C=C2C1=CC=C1[C@@]2(C)CC[C@@]2(C)[C@@H]3C[C@](C)(C(=O)NCCOc4no[n+]([O-])c4S(=O)(=O)c4ccccc4)CC[C@]3(C)CC[C@]12C,pIC50,MCF7,5.82
same,Drug metabolism,[1],Metabolite_Detected
same,pIC50,HOS,5.83
same,pIC50,A549 [2],5.97
same,pIC50,HepG2,5.42
CC1=C(O)C(=O)C=C2C1=CC=C1[C@@]2(C)CC[C@@]2(C)[C@@H]3C[C@](C)(C(=O)OCC(C)Oc4no[n+]([O-])c4S(=O)(=O)c4ccccc4)CC[C@]3(C)CC[C@]12C (some centres undefined),pIC50,MCF7,5.69
same,pIC50,HOS,5.52
same,pIC50,A549 [2],5.68
same,pIC50,HepG2,5.62
CC1=C(O)C(=O)C=C2C1=CC=C1[C@@]2(C)CC[C@@]2(C)[C@@H]3C[C@](C)(C(=O)OCCCCCO[N+](=O)[O-])CC[C@]3(C)CC[C@]12C,pIC50,MCF7,5.52
same,pIC50,HOS,5.54
same,pIC50,A549 [2],5.27
same,pIC50,HepG2,5.47
CC1=C(O)C(=O)C=C2C1=CC=C1[C@@]2(C)CC[C@@]2(C)[C@@H]3C[C@](C)(C(=O)NCCCOc4no[n+]([O-])c4S(=O)(=O)c4ccccc4)CC[C@]3(C)CC[C@]12C,Activity,A549 [3],16.59%
same,pIC50,MCF7,6.11
same,viability at 0.6 µM,A549 [4],64.8%
same,Activity,A549 [5],Active
same,Activity,A549 [6],9.9%
same,Activity,A549 [7],9.8%
same,Activity,A549 [8],21.12%
same,Activity,A549 [9],12.9%
same,Activity,A549 [10],27.71%
same,Activity,A549 [11],3.1%
same,inhibition,[12],Active
same,viability at 1.2 µM,A549 [13],46.3%
same,Activity,A549 [14],25.12%
same,inhibition,[15],Active
same,Activity,A549 [16],1.7%
same,Activity,A549 [17],20%
same,Activity,A549 [18],18.38%
same,Activity,A549 [19],52.05%
same,Activity,A549 [20],Active
same,inhibition,[21],inactive
same,Drug metabolism,[1],Metabolite_Detected
same,pIC50,HOS,6.29
same,Activity,A549 [22],31%
same,Activity,A549 [23],Dose-dependent effect
same,viability at 0.3 µM,A549 [24],88.8%
same,Activity,A549 [25],5.3%
same,Activity,A549 [26],6.4%
same,Activity,A549 [27],25.48%
same,Activity,A549 [28],56.36%
same,pIC50,A549 [2],6.32 to 6.37
same,pIC50,HepG2,5.85
same,Activity,A549 [29],61.12%
